Data taken from publication PMC10286098 (ACS Omega, 2023).
Where “and” joins values, the source holds several entries; their conditions need not be identical. Equal entries are not always repeated. Where two headings read alike, the source gives them in different places.

Assays:
MRC-5 cells = conditions: MRC-5 normal lung cells, WST-1, mean ± standard error
hDHODH = hDHODH (Homo sapiens, UniProt Q02127); assay: hDHODH fluorescence-based; type: biochemical; conditions: for IC50: IC50 over hDHODH, fluorescence-based assay, 10-dose, 3-fold dilution from 10 μM; for fold of the reported DHODH inhibitory activity of Leflunomide: versus Leflunomide 600 nM
In short: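 Contract-run assay in which human DHODH oxidizes L-DHO to orotate, coupled to resazurin conversion to resorufin. Test compounds were run as 10 doses in singlet, with 3-fold dilutions from 10 μM. Reactions ran 60 min at room temperature. Orotate stop mix (5 mM final) was added, then resorufin fluorescence was read.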

[1] = H1975 cells, WST-1, 24 h, mean ± standard error
[2] = A549 cells, WST-1, 24 h, mean ± standard error
[3] = H1299 cells, WST-1, 24 h, mean ± standard error

Chain of hDHODH (Q02127 whole entry): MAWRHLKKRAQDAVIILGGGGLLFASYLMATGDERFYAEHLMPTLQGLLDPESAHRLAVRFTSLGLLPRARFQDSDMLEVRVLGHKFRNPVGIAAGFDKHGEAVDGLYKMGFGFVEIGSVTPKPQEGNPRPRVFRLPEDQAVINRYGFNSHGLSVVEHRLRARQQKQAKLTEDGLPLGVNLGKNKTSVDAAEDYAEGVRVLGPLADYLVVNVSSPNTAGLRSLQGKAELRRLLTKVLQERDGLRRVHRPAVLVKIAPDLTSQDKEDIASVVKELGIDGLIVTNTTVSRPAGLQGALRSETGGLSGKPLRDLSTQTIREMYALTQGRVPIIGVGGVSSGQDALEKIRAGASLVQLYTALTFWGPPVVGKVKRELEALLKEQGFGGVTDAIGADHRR

IC50 (hDHODH)	fold of the reported DHODH inhibitory activity of Leflunomide (hDHODH)	Compound	TC50 (H1975 cells; [1])	TC50 (A549 cells; [2])	TC50 (H1299 cells; [3])	TC50 (H1975 cells)	TC50 (A549 cells)	TC50 (H1299 cells)	TC50 (MRC-5 cells)	decrease of cell viability (H1975 cells; H1975, 100 μM, 24 h, preliminary screening (Figure S1))	decrease of cell viability (A549 cells; A549, 100 μM, 24 h, preliminary screening (Figure S1))	decrease of cell viability (H1299 cells; H1299, 100 μM, 24 h, preliminary screening (Figure S1))
		COc1ccc(-c2ccc3[nH]cc(C(=O)Nc4cccc(C(F)(F)F)c4)c3c2)cc1 [4b, 5-(4-Methoxyphenyl)-N-(3-(trifluoromethyl)phenyl)-1H-indole-3-carboxamide]	35 ± 4.0 µM	17 ± 0.5 µM	17 ± 0.3 µM							
		O=C(Nc1cccc(C(F)(F)F)c1)c1c[nH]c2ccc(Nc3ccc(O)cc3)cc12 [5a, 5-((4-Hydroxyphenyl)amino)-N-(3-(trifluoromethyl)phenyl)-1H-indole-3-carboxamide]	33 ± 2.0 µM	32 ± 0.9 µM	33 ± 0.7 µM							
		O=C(Nc1cccc(C(F)(F)F)c1)c1c[nH]c2ccc(Nc3cccc([N+](=O)[O-])c3)cc12 [5d, 5-((3-Nitrophenyl)amino)-N-(3-(trifluoromethyl)phenyl)-1H-indole-3-carboxamide]	29 ± 4.0 µM	16 ± 0.4 µM	18 ± 0.5 µM							
		Cc1oncc1C(=O)Nc1ccc(C(F)(F)F)cc1 [Leflunomide, reference compound]				100 < μM	100 < TC50 <300 μM	300 < μM	300 < μM			
		CNC(=O)c1cc(Oc2ccc(NC(=O)Nc3ccc(Cl)c(C(F)(F)F)c3)c(F)c2)ccn1 [Regorafenib, reference compound]	16 ± 0.5 µM	13 ± 0.8 µM	10 ± 0.4 µM				18 ± 2.0 µM	more than 50%	more than 50%	more than 50%
0.195 µM	3 fold	O=C(Nc1cccc(C(F)(F)F)c1)c1c[nH]c2ccc(Br)cc12 [compound 3, 5-Bromo-N-(3-(trifluoromethyl)phenyl)-1H-indole-3-carboxamide]	28 ± 2.0 µM	22 ± 1.0 µM	27 ± 0.8 µM				45 ± 8.0 µM			
1.2 µM and 1.21 µM		O=C(Nc1cccc(C(F)(F)F)c1)c1c[nH]c2ccc(-c3cccc(CN4CCOCC4)c3)cc12 [compound 4a, 5-(3-(Morpholinomethyl)phenyl)-N-(3-(trifluoromethyl)phenyl)-1H-indole-3-carboxamide]	23 ± 2.0 µM	13 ± 0.3 µM	13 ± 0.1 µM				17 ± 3.0 µM			
		COc1ccc(Nc2ccc3[nH]cc(C(=O)Nc4cccc(C(F)(F)F)c4)c3c2)cc1OC [compound 5b, 5-((3,4-Dimethoxyphenyl)amino)-N-(3-(trifluoromethyl)phenyl)-1H-indole-3-carboxamide]	25 ± 5.0 µM	19 ± 0.4 µM	16 ± 0.6 µM							
0.421 µM	1.5 fold	O=C(Nc1cccc(C(F)(F)F)c1)c1c[nH]c2ccc(Nc3ccc([N+](=O)[O-])cc3)cc12 [compound 5c, 5-((4-Nitrophenyl)amino)-N-(3-(trifluoromethyl)phenyl)-1H-indole-3-carboxamide]	15 ± 1.0 µM	11 ± 0.5 µM	11 ± 0.3 µM				17 ± 0.3 µM			
